# Measurements: ChEMBL document CHEMBL1141286, “Benzochromenones from the marine crinoid Comantheria rotula inhibit hypoxia-inducible factor-1 (HIF-1) in cell-based reporter assays and differentially suppress the growth of certain tumor cell lines” (J Nat Prod, 2007)
# How the values were obtained:
# [1] = tested on: IGROV-1; test: Growth inhibition of human IGROV1 cells; assay type: functional
# [2] = tested on: SW-620; test: Growth inhibition of human SW620 cells; assay type: functional
# [3] = Growth inhibition of human OVACAR3 cells; assay type: functional
# [4] = tested on: MOLT-4; test: Growth inhibition of human MOLT4 cells; assay type: functional
# [5] = tested on: SK-MEL-5; test: Growth inhibition of human SK-MEL5 cells; assay type: functional
# [6] = tested on: COLO 205; test: Growth inhibition of human COLO205 cells; assay type: functional
# [7] = tested on: SNB-75; test: Growth inhibition of human SNB75 cells; assay type: functional
# [8] = tested on: TK-10; test: Growth inhibition of human TK10 cells; assay type: functional
# [9] = tested on: HL-60; test: Growth inhibition of human HL60 cells; assay type: functional
# [10] = tested on: CCRF-CEM; test: Growth inhibition of human CCRF-CEM cells; assay type: functional
# [11] = tested on: NCI-H522; test: Growth inhibition of human NCI-H522 cells; assay type: functional
# [12] = molecular target: Hypoxia inducible factors; HIF-1-alpha, HIF-2-alpha (Homo sapiens, UniProt Q16665+Q99814); test: Inhibition of HIF1 activation in human T47D cells by TK-luciferase assay; assay type: cell-based
# Procedure, shortened: (§1)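 HIF-1 reporter (pHRE-TK-Luc) assays in transfected PC-3 or T47D cells; HIF-1 induced by hypoxia or by the hypoxia mimetic 1,10-phenanthroline (10 μM); compounds at half-log concentrations; luciferase activity measured; IC50 from experiments in triplicate.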
# [13] = tested on: HCT-15; test: Growth inhibition of human HCT15 cells; assay type: functional
# [14] = tested on: SN12C; test: Growth inhibition of human SN12C cells; assay type: functional
# [15] = Inhibition of 1,10-phenanthroline-induced HIF1 activation in PC3 cells by TK-luciferase assay; assay type: cell-based; conditions: Homo sapiens, PC-3; procedure, shortened: as §1
# [16] = tested on: OVCAR-4; test: Growth inhibition of human OVACAR4 cells; assay type: functional
# [17] = tested on: SK-MEL-28; test: Growth inhibition of human SK-MEL28 cells; assay type: functional
# [18] = tested on: Hs-578T; test: Growth inhibition of human HS578T cells; assay type: functional
# [19] = tested on: SK-MEL-2; test: Growth inhibition of human SK-MEL2 cells; assay type: functional
# [20] = tested on: HT-29; test: Growth inhibition of human HT29 cells; assay type: functional
# [21] = Inhibition of HIF1 activation in PC3 cells by TK-luciferase assay; assay type: cell-based; conditions: Homo sapiens, PC-3; procedure, shortened: as §1
# [22] = tested on: A498; test: Growth inhibition of human A498 cells; assay type: functional
# [23] = tested on: 786-0; test: Growth inhibition of human 786-0 cells; assay type: functional
# [24] = tested on: UACC-257; test: Growth inhibition of human UACC257 cells; assay type: functional
# [25] = read-out: Log LC50 (the source's name) (converted)
smiles,measurement,setting,value
COc1cc(O)cc2cc3oc(C)cc(=O)c3c(OC)c12 [COMANTHERIN],GI50,[1],> 100 µM
same,CC50,[1]; [25],> 100 µM
same,TGI,[1]; read-out: Log TGI (converted),> 100 µM
same,GI50,[2],> 100 µM
same,CC50,[2]; [25],> 100 µM
same,TGI,[2]; read-out: Log TGI (converted),> 100 µM
same,GI50,[3],> 100 µM
same,CC50,[3]; [25],> 100 µM
same,TGI,[3]; read-out: Log TGI (converted),> 100 µM
same,GI50,[4],> 100 µM
same,CC50,[4]; [25],> 100 µM
same,TGI,[4]; read-out: Log TGI (converted),> 100 µM
same,GI50,[5],> 100 µM
same,LC50,[5],> 100 µM
same,TGI,[5]; read-out: Log TGI (converted),> 100 µM
same,GI50,[6],> 100 µM
same,CC50,[6]; [25],> 100 µM
same,TGI,[6]; read-out: Log TGI (converted),> 100 µM
same,GI50,[7],> 100 µM
same,LC50,[7],> 100 µM
same,TGI,[7]; read-out: Log TGI (converted),> 100 µM
same,GI50,[8],> 100 µM
same,LC50,[8],> 100 µM
same,TGI,[8]; read-out: Log TGI (converted),> 100 µM
same,GI50,[9],> 100 µM
same,LC50,[9],> 100 µM
same,TGI,[9]; read-out: Log TGI (converted),> 100 µM
same,GI50,[10],2.09 µM
same,LC50,[10],> 100 µM
same,TGI,[10]; read-out: Log TGI (converted),> 100 µM
same,GI50,[11],> 100 µM
same,CC50,[11]; [25],> 100 µM
same,TGI,[11]; read-out: Log TGI (converted),> 100 µM
same,IC50,[12],2.9 µM
same,GI50,[13],> 100 µM
same,CC50,[13]; [25],> 100 µM
same,TGI,[13]; read-out: Log TGI (converted),> 100 µM
same,GI50,[14],> 100 µM
same,LC50,[14],> 100 µM
same,TGI,[14]; read-out: Log TGI (converted),> 100 µM
same,IC50,[15],> 10 µM
same,GI50,[16],> 100 µM
same,LC50,[16],> 100 µM
same,TGI,[16]; read-out: Log TGI (converted),> 100 µM
same,GI50,[17],> 100 µM
same,CC50,[17]; [25],> 100 µM
same,TGI,[17]; read-out: Log TGI (converted),> 100 µM
same,GI50,[18],21.9 µM
same,LC50,[18],> 100 µM
same,TGI,[18]; read-out: Log TGI (converted),> 100 µM
same,GI50,[19],> 100 µM
same,LC50,[19],> 100 µM
same,TGI,[19]; read-out: Log TGI (converted),> 100 µM
same,GI50,[20],> 100 µM
same,CC50,[20]; [25],> 100 µM
same,TGI,[20]; read-out: Log TGI (converted),> 100 µM
same,IC50,[21],10 µM
same,GI50,[22],> 100 µM
same,LC50,[22],> 100 µM
same,TGI,[22]; read-out: Log TGI (converted),> 100 µM
same,GI50,[23],> 100 µM
same,LC50,[23],> 100 µM
same,TGI,[23]; read-out: Log TGI (converted),> 100 µM
same,GI50,[24],> 100 µM
same,LC50,[24],> 100 µM
same,TGI,[24]; read-out: Log TGI (converted),> 100 µM
